# Data taken from article PMC7530031 (Neuropharmacology, 2020).
# “Also recorded” adds a separate entry of the source. Read-outs that look alike come from different tables or passages of the source.
# Assays:
# GluN1/GluN3 receptors [1] = conditions: ref Grand et al., 2018; cited from earlier work
# [2] = target: human GluN1^FA,TL/GluN3A receptors (Homo sapiens, UniProt Q8TCU5); format: cell-based
# [3] = target: human GluN1/GluN3A receptors (Homo sapiens, UniProt Q8TCU5); format: cell-based
# Summary of the method: (§1)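 Xenopus oocyte two-electrode voltage clamp at −40 mV, 23°C. Human GluN1/GluN3A or rat GluN1–4a/GluN3B, with GluN1:GluN3 cRNA at 1:3. […] Concentration–response data normalized to responses without test compound, fitted by Hill equation for IC50, slope and residual minimum. Percent inhibition was 100×(1−Idrug/Icontrol) at fitted maximum. IC50 taken from mean log(IC50); 8–9 oocytes.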
# [4] = target: rat GluN1/GluN3B receptors (rat GluN1–4a/GluN3B) (Rattus norvegicus, UniProt Q8VHN2); format: cell-based
# Summary of the method: as §1
# [5] = target: rat GluN1–4a^FA,TL/GluN3B receptors (Rattus norvegicus, UniProt P35439+Q8VHN2, F484A/T518L); format: cell-based
# [6] = system: GluN1/GluN2 NMDA receptors (GluN1 co-expressed with GluN2A-D); assay: Selectivity test in Xenopus oocytes: GluN1/GluN2 NMDA receptors; format: cell-based
# GluA1–4 AMPA receptors = assay: Selectivity test in Xenopus oocytes: AMPA receptors; format: cell-based, rat, human; conditions: 20 μM; 100 μM glutamate
# [7] = system: GluK1–2 and GluK2/GluK5 kainate receptors; assay: Selectivity test in Xenopus oocytes: kainate receptors; format: cell-based, human; conditions: 20 μM; 100 μM glutamate (GluK2/K5: 100 μM AMPA)
# [8] = system: GABA receptors (GABAA α1β2γ2S, GABAC ρ1); assay: Selectivity test in Xenopus oocytes: GABA receptors; format: cell-based, rat; conditions: 20 μM; 100 μM GABA
# glycine receptors (α1) = target: T1, glycine receptors (α1) (Rattus norvegicus, UniProt P07727); assay: Selectivity test in Xenopus oocytes: glycine receptors; format: cell-based; conditions: 20 μM; 100 μM glycine
# T1 sequence (P07727 29-457): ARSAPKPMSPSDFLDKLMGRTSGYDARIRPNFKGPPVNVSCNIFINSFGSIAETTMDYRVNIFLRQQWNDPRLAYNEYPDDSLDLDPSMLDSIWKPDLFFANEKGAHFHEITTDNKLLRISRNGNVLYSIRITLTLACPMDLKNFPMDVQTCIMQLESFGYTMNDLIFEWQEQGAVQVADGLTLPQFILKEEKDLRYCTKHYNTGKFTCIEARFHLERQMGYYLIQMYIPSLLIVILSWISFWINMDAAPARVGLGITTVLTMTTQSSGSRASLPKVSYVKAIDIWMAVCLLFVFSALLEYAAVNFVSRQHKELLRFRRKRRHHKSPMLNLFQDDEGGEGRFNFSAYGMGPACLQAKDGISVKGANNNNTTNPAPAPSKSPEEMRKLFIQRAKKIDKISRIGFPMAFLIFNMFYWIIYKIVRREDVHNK
# [9] = target: alpha7 nicotinic receptors (Rattus norvegicus, UniProt Q05941); assay: Selectivity test in Xenopus oocytes: alpha7 nicotinic receptors; format: cell-based; conditions: 20 μM; 300 μM acetylcholine
# [10] = target: muscle nicotinic receptors (α1β1δγ) (Rattus norvegicus, UniProt P18916+P25108+P25109+P25110); assay: Selectivity test in Xenopus oocytes: muscle nicotinic receptors; format: cell-based; conditions: 20 μM; 1 μM acetylcholine
# Summary of the method: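 Two-electrode voltage clamp on Xenopus oocytes 2–5 days after cRNA injection; muscle nAChR subunits were injected 1:1:1:1. Recorded at 23°C and −40 mV in HEPES/BaCl2 saline, pH 7.4. Test compound at 20 μM was co-applied with agonist. Response was given as percent of control, taking control as the mean of responses before and after compound exposure.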
# α2β4 nicotinic receptors = α2β4 nicotinic receptors (Rattus norvegicus, UniProt P09483+P12390); assay: Selectivity test in Xenopus oocytes: α2β4 nicotinic receptors; format: cell-based; conditions: 20 μM; 10 μM acetylcholine
# [11] = target: T2, P2X receptors (human P2X2) (Homo sapiens, UniProt Q9UBL9); assay: Selectivity test in Xenopus oocytes: purinergic receptors; format: cell-based; conditions: 20 μM; 9 μM ATP
# T2 sequence (Q9UBL9 1-471): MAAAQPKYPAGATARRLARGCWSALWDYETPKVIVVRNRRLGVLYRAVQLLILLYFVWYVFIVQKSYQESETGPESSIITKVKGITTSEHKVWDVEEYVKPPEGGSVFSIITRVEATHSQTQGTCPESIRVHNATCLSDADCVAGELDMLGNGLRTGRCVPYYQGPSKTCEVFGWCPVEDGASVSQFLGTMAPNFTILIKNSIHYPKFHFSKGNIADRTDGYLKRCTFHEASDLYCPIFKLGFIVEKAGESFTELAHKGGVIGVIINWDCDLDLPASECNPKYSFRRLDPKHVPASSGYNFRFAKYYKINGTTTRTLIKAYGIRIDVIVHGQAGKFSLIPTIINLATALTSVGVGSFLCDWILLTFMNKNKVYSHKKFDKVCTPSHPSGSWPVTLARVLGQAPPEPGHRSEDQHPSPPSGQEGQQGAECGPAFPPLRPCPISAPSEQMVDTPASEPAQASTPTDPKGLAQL
# [12] = target: native GluN1/GluN3A receptors (Mus musculus, UniProt A2AIR5); format: cell-based; conditions: 30 μM; 1 μM CGP-78608; 10 mM glycine puffs; mouse P8–15 slices
# [13] = system: GluN1/GluN2 NMDA receptors; format: cell-based; conditions: 30 μM; 0.5 mM NMDA puffs; mouse P8–15 slices
# GluN1/GluN3A channels = GluN1/GluN3A channels (Mus musculus, UniProt A2AIR5); assay: Nonstationary variance analysis of neuronal glycine-evoked current responses; format: cell-based; conditions: 30 μM; VHOLD −60 mV; n = 5
# Summary of the method: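 Acute mouse hippocampal slices (P8–15), CA1 pyramidal cells, whole-cell at −60 mV, 32°C ACSF with gabazine, NBQX, DL-APV, strychnine and 1 μM CGP-78608. […] Compound at 30 μM or 0.15% DMSO bath-applied. Ten deactivation phases per condition at steady state, split into 50 segments, high-passed at 1 Hz. Variance–current fit gave unitary current; chord conductance assumed 0 mV reversal.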
# GluN1/GluN3 receptors [14] = conditions: ref Kvist et al., 2013a; cited from earlier work
# GluN1 = conditions: read-out: EC50 of glycine at GluN1; ref Grand et al., 2018; Kvist et al., 2013a; cited from earlier work
# GluN3A = conditions: read-out: EC50 of glycine at GluN3A; ref Grand et al., 2018; Kvist et al., 2013a; cited from earlier work
# [15] = 500 nM CGP-78608 plus 100 μM glycine
# Sequence of rat GluN1/GluN3B receptors (rat GluN1–4a/GluN3B) (Q8VHN2 25-1002, other chains not shown): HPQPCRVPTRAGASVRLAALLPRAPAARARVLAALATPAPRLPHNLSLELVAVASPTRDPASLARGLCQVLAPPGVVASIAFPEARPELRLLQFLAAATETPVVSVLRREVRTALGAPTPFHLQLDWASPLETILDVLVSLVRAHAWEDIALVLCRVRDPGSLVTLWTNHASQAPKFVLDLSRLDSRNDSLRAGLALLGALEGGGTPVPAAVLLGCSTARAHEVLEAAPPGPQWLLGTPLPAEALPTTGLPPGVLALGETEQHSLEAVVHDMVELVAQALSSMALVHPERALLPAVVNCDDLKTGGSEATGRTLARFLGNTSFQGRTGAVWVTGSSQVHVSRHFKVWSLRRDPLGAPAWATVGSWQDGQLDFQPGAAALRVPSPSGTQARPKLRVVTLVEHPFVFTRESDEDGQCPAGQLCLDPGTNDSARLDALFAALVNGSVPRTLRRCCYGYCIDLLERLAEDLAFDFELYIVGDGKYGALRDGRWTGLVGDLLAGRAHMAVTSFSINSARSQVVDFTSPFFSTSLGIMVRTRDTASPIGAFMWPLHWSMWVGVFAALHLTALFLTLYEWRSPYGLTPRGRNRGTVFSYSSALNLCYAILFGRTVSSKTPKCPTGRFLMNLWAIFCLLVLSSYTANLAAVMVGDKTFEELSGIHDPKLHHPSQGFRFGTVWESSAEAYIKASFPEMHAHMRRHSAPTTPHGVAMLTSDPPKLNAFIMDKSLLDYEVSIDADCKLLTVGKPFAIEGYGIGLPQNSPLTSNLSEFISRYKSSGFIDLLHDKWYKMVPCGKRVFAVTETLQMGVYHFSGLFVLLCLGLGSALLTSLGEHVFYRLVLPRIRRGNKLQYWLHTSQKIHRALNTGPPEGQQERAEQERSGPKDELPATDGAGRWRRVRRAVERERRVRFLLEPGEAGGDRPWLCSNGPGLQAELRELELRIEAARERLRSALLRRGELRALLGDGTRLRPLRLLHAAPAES
# Sequence of human GluN1^FA,TL/GluN3A receptors (Q8TCU5 24-1115, other chains not shown): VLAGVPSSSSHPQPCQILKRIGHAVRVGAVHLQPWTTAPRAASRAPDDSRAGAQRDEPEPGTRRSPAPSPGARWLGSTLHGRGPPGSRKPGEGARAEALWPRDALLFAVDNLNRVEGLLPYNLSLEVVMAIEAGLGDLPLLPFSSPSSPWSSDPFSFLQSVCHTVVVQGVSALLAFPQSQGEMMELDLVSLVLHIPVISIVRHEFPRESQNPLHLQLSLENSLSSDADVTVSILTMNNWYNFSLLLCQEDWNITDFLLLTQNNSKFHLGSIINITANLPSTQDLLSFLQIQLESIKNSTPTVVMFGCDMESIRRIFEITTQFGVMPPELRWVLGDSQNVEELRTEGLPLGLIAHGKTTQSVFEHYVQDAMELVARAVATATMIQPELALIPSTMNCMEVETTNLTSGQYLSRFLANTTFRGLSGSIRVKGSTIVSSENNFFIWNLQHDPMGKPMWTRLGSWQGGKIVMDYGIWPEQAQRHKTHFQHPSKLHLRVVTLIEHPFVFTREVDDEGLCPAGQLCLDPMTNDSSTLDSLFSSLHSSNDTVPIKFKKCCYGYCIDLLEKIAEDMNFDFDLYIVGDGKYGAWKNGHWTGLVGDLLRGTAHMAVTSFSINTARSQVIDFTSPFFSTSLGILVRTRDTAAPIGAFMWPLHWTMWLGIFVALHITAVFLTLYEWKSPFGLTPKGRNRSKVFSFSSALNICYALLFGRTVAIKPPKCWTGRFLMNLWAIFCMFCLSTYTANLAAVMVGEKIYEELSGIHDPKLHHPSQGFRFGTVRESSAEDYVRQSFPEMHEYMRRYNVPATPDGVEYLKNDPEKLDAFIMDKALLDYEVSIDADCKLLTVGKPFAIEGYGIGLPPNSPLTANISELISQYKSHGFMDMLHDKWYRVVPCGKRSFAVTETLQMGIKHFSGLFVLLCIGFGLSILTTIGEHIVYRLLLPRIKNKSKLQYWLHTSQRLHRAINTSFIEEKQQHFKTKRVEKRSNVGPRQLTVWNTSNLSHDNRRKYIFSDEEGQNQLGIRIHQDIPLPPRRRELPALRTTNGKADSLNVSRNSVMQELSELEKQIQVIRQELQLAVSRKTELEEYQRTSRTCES
# Sequence of human GluN1/GluN3A receptors (Q8TCU5 24-1115, other chains not shown): as above
# Sequence of native GluN1/GluN3A receptors (A2AIR5 27-1135, other chains not shown): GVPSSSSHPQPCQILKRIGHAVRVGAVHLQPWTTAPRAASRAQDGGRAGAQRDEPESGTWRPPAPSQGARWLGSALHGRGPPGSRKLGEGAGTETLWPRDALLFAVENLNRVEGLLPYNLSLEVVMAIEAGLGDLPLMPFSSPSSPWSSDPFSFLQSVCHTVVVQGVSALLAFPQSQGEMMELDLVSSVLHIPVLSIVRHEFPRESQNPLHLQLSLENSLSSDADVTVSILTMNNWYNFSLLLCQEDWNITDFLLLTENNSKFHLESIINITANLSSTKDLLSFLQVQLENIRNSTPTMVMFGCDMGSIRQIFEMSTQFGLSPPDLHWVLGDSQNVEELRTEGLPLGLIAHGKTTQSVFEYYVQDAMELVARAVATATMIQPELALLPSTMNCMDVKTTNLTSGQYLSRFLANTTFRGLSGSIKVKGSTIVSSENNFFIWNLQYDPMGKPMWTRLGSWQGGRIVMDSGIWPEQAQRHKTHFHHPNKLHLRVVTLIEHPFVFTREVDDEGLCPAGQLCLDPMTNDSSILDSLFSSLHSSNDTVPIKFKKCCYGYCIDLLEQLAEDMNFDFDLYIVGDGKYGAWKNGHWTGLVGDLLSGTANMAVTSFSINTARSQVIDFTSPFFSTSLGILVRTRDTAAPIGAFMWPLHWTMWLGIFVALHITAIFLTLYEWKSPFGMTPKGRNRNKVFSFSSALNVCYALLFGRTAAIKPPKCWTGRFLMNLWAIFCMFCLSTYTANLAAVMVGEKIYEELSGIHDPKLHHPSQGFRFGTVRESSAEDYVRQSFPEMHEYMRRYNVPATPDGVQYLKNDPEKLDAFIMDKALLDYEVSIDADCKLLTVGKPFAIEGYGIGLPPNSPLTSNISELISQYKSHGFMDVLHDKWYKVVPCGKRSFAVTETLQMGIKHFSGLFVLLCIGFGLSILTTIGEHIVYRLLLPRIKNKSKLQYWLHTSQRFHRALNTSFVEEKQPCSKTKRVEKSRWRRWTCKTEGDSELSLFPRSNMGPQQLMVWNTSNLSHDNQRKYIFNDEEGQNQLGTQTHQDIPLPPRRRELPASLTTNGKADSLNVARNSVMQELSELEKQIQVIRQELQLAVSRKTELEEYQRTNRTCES
# Sequence of rat GluN1–4a^FA,TL/GluN3B receptors (Q8VHN2 25-1002, other chains not shown): as the sequence (Q8VHN2 25-1002, other chains not shown) above
# Sequence of GluN1/GluN3A channels (A2AIR5 27-1135, other chains not shown): as the sequence (A2AIR5 27-1135, other chains not shown) above
# Sequence of α2β4 nicotinic receptors (P09483 31-630): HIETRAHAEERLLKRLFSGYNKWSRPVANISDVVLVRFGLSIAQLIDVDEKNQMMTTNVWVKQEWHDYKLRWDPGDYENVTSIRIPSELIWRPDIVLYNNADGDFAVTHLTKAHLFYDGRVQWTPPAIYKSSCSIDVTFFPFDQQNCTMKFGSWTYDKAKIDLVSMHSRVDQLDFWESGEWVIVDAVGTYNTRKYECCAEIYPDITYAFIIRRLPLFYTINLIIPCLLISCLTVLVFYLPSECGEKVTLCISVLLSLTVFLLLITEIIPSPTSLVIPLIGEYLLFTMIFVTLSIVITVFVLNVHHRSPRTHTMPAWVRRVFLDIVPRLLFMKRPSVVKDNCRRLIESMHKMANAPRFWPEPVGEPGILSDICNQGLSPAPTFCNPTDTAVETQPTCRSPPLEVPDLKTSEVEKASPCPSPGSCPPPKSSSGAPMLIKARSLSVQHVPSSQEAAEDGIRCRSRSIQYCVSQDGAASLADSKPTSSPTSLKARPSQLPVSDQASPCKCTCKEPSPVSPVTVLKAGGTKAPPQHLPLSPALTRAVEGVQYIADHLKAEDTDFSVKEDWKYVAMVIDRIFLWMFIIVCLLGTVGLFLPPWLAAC
# Sequence of α2β4 nicotinic receptors (P12390 25-500): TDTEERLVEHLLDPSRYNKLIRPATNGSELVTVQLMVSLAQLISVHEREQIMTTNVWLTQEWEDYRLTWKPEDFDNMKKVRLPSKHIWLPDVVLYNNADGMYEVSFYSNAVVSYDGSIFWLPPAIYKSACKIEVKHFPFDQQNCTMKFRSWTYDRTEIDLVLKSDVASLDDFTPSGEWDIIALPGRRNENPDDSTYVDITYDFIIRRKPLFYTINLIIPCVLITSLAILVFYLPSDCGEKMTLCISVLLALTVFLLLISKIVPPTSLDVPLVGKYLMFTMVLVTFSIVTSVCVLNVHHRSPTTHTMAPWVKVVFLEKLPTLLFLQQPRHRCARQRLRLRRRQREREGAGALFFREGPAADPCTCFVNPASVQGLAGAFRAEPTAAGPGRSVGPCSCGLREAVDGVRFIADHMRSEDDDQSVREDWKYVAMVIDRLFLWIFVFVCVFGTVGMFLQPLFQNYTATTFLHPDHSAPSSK
# Sequence of alpha7 nicotinic receptors (Q05941 23-502): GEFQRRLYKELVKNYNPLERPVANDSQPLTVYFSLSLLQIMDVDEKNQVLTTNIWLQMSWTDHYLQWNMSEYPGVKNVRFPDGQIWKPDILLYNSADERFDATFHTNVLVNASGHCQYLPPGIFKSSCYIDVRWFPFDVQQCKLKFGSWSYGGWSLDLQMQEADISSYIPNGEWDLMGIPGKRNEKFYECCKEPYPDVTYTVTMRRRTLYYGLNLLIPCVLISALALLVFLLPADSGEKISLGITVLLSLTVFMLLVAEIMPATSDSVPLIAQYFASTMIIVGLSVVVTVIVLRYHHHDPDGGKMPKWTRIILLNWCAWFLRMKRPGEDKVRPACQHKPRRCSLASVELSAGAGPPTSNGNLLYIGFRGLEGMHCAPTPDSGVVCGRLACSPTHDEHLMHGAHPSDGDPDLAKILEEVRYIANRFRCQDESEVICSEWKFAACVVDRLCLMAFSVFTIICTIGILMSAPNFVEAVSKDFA
smiles,measurement,setting,value
"C[C@@H](NCc1cc(Br)cc2[nH]c(=O)c(=O)[nH]c12)P(=O)(O)O.Cl [CGP-78608, [(1 S)-1-[[(7-bromo-1,2,3,4-tetrahydro-2,3-dioxo-5-quinoxalinyl)methyl]amino]ethyl]phosph onic acid hydrochloride]",effect on activation of GluN1/GluN3 receptors,GluN1/GluN3 receptors [1],can dramatically enhance activation of GluN1/GluN3 receptors
"COc1ccc(OCC(c2ccc(OC)cc2)N2Cc3ccccc3C2=O)cc1 (stereo not shown) [EU1180–438, 2-(2-(4-methoxyphenoxy)-1-(4-methoxyphenyl)ethyl)isoindolin-1-one]","response in the presence of compound, % of control","[2]; 10 μM EU1180–438, 1 mM glycine",29 ± 4.2 % of control
same,dependence of inhibition on glycine concentration,"[2]; 10 μM EU1180–438, 1 mM vs 3 mM glycine",not altered by increasing glycine concentration
same,"response in the presence of compound, % of control","[2]; 10 μM EU1180–438, 3 mM glycine",29 ± 4.2 % of control
same,IC50,"[2]; IC50, pH 6.8",4.2 µM
same,IC50,"[2]; IC50, pH 7.4, 1 mM glycine, holding potential −40 mV, mean of individual fits",3.5 µM
same,% Inhibition (fitted maximum at saturating test compound),[2]; pH 6.8,72%
same,% Inhibition (fitted maximum at saturating test compound),"[2]; pH 7.4, 1 mM glycine, −40 mV",82%
same,"Slope (Hill slope, Fig. 1C)",[2]; responses activated by 1000 μM glycine,1.3
same,"Slope (Hill slope, Fig. 1D)",[3]; [15],1.5
same,"minimum (residual current at saturating concentration, Fig. 1D)",[3]; [15],15%
same,% Inhibition (fitted maximum at saturating test compound),"[3]; pH 7.4, 0.5 μM CGP-78608",85%
same,"Slope (Hill slope, Fig. 1D)",[4]; [15],1.5
same,"minimum (residual current at saturating concentration, Fig. 1D)",[4]; [15],7%
same,% Inhibition (fitted maximum at saturating test compound),"[4]; pH 7.4, 0.5 μM CGP-78608",93%
same,IC50,[5],5.2 µM
same,% inhibition at saturating concentrations determined from the fitted curve,[5]; data not shown,82%
same,activity at GluN1/GluN2 NMDA receptors,"[6]; 20 μM, 100 μM glutamate/100 μM glycine",virtually no activity
same,activity at recombinant GluN1/GluN2 NMDA receptors (library screen),[6]; screen,no detectable activity
same,activity at AMPA receptors,GluA1–4 AMPA receptors,virtually no activity
same,activity at kainate receptors,[7],virtually no activity
same,activity at GABA receptors,[8],virtually no activity
same,activity at glycine receptors,glycine receptors (α1),virtually no activity
same,activity at alpha7 nicotinic receptors,[9],virtually no activity
same,activity at muscle nicotinic receptors,[10],modestly inhibited
same,activity at α2β4 nicotinic receptors,α2β4 nicotinic receptors,modestly inhibited
same,activity at P2X receptors,[11],inactive
same,effect on glycine-activated responses of native GluN1/GluN3A receptors,[12],inhibited significantly; also recorded: strong inhibition
same,effect on NMDA-activated responses mediated by GluN1/GluN2 NMDA receptors,[13],does not affect current responses; also recorded: not modulated
same,average chord conductance of GluN1/GluN3A channels in the presence of compound,GluN1/GluN3A channels,6.3 ± 0.90 pS
O=C(O)c1cc(C(=O)c2ccc(Cl)cc2Cl)c[nH]1 [TK30],preference for GluN1/GluN3 over GluN1/GluN2 receptors,GluN1/GluN3 receptors [14],5- to 10 fold
O=c1[nH]c2nonc2nc1O [TK80],preference for GluN1/GluN3 over GluN1/GluN2 receptors,GluN1/GluN3 receptors [14],5- to 10 fold
NCC(=O)O [glycine],EC50,GluN1,[…]
same,EC50,GluN3A,10 to 60 µM
